GSTO1 inh – counter-screen for RBBP9 inhibitors: inhibitors of human GSTO1; P78417; recombinant GSTO1, activity-based probe fluorescence polarization; hit rate 1.1% among 300,000; AID 1974; inhibition, % at 5.96 µM;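 active = inhibition above the campaign mean inhibition plus 3 SD, cut at about 35% in these data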;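 also: 0% = GSTO1-1 with DMSO and 100% = wells lacking GSTO1-1 enzyme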
Target sequence (P78417 whole entry, looked up): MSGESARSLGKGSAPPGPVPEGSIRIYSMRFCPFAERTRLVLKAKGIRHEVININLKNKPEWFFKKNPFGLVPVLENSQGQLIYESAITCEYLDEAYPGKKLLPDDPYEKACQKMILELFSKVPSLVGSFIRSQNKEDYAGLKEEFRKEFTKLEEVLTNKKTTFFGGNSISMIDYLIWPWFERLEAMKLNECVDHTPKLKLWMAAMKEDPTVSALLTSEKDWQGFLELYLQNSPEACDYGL
Rin1 Abl inh – human Rin1-Abl interaction inhibition. P00519+Q13671. TR-FRET Rin1/Abl binding, biochemical. inhibition, % at 7.35 µM. hit rate 0.4% among 360,000. AID 588664; in the data active = inhibition above about 5%, passing the limit was not always enough
SUMO HTRF inh – inhibitors of human SUMOylation (UBC9) | HTRF SUMOylation assay, SAE1/SAE2 + UBC9, in vitro | inhibition, % at 35 µM | hit rate 0.36% among 290,000 | AID 2006; in the data active = inhibition above about 50%, passing the limit was not always enough
Target sequence (P63279 whole entry, looked up): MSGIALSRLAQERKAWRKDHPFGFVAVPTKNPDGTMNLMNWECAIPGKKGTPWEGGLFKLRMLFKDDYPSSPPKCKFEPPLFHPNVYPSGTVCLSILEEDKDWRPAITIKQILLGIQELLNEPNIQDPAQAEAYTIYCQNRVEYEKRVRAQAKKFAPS
UBC13 inh – inhibitors of human UBC13 polyubiquitin chain formation. hit rate 0.47% among 330,000. inhibition, % at 20 µM. TR-FRET. AID 485273. P61088; in the data active = inhibition above about 45%, passing the limit was not always enough
Target sequence (P61088 whole entry, looked up): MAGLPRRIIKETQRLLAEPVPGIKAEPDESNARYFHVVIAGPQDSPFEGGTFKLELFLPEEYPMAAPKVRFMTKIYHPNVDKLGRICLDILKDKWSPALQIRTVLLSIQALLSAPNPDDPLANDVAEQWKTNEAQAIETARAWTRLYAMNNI
Apaf1 inhib – blocks human Apaf-1 apoptosome activity | hit rate 0.71% among 330,000 | inhibition, % at 20 µM | AID 489030 | O14727 | reconstituted apoptosome caspase-3 activity, DEVD-Rh110 fluorescence; active = inhibition of at least 40% at 20 µM;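 also: plate controls were DMSO wells for no effect and DEVD-CHO caspase inhibitor wells for full effect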
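Assay system – apoptosome proteins · Medium – Hepes buffer, pH 7.5 · Also added – cytochrome c with DEVD-Rh110 · Timing – 30 min compound preincubation, 50 min activation, room temperature · Detection – Rh110 fluorescence, excitation 480 nm, emission 540 nm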
PAD4 FP inh – inhibitors of human PAD4 | Q9UM07 | recombinant PAD4, RCA probe fluorescence polarization | inhibition, % at 6.36 µM | hit rate 0.41% among 330,000 | AID 485272;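 active = percent inhibition above a cutoff equal to the mean of all tested compounds plus 3 SD, cut at about 15% in these data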;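 also: 0% = PAD4 with RCA probe and DMSO and 100% = probe without PAD4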
Casp3 counter – caspase-3 inhibition (UBC13 counter-screen) | shares compounds with UBC13 inh | Recombinant caspase-3, Caspase-Glo 3/7 luminescence, 60 min | inhibition, % at 20 µM | hit rate 4% among 1,400;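 active = mean inhibition across replicates above about 26%, limit read from the data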;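 also: plate controls were DMSO with caspase-3 for no effect and DMSO wells lacking enzyme for full effect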
UBC13 conf – human UBC13 polyubiquitin inhibition, confirmed. shares compounds with UBC13 inh. UBC13 polyubiquitination, TR-FRET, biochemical. inhibition, % at 10 µM. hit rate 68% among 1,400; in the data active = inhibition above about 45%
Apaf-1 inh conf – Apaf-1 inhibition, single-dose confirmed | shares compounds with Apaf1 inhib | reconstituted apoptosome, caspase-3 DEVD-Rh110 fluorescence | inhibition, % at 20 µM | hit rate 25% among 1,800;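 active = mean inhibition of at least 40% at 20 µM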;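 also: plate controls were DMSO wells for no effect and DEVD-CHO caspase inhibitor control wells for full effect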
Rh110 quench – interferes with Rh110 fluorescence, flagging false Apaf-1 inhibitors; shares compounds with Apaf1 inhib; Rh110 fluorescence interference, quenched caspase reaction; activation (fluorescence interference), % at 20 µM; 1,800 tested, under 10 active; AID 504615;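 active = signal rise of 40% or more at 20 µM, treated as a fluorescence artifact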
Fluor interf inh – Apaf-1 inhibitor counter-screen fluorescence artifact; shares compounds with Apaf1 inhib; fluorescence interference counterscreen, Apaf-1 assay format; IC50, µM; 460 tested, under 10 active; call rule not given here
Rin1 Abl conf – Rin1-Abl interaction inhibition confirmation; inhibition, % at 7.35 µM; hit rate 49% among 1,300; shares compounds with Rin1 Abl inh; AID 602124; TR-FRET Rin1-Abl binding, purified proteins
GFP quencher – GFP fluorescence interference artifact; shares compounds with Rin1 Abl inh; inhibitors/quenchers counterscreen; inhibition, % at 6.75 µM; hit rate 8.5% among 1,300; AID 602125;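 also: ABL1-eGFP fusion protein alone without its partner RIN1-SBP; 0% = protein with vehicle and 100% = wells lacking protein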
An asterisk follows results filed as active; . = no result shown. Sampled rows, rich in hits. Any-hit rate of the full collection: about 2.2%. Rule as the data show it, unless noted: active = inhibition above about 6.5%; inactive = the rest.

SMILES	GSTO1 inh	Rin1 Abl inh	SUMO HTRF inh	UBC13 inh	Apaf1 inhib	PAD4 FP inh	Casp3 counter	UBC13 conf	Apaf-1 inh conf	Rh110 quench	others
CN(C)CCCNC(=O)c1ccc(-c2cc(O)c3ncccc3c2)cc1	.	24.8*	.	112.3*	-5.3	-8.3	1.5	117.9*	.	.	Rin1 Abl conf=30.5*;GFP quencher=19.0*
O=C(CCC1CCCN(c2ncccn2)C1)N1CCN(c2ccccn2)CC1 (configuration not stated)	0.5	3.4	7.9	15.4	-20.6	-1.3	.	.	.	.
C#CCOCCOCCOCCNc1nc(N2CCN(C(=O)CCCCCCCCCCNC(=O)Cn3cc(CCCCCN)nn3)CC2)nc(N2CCN(C(=O)CCCCCCCCCCNC(=O)[C@@H]([C@H](C)O)n3cc(C)nn3)CC2)n1	-4.2	11.3*	.	116.2*	49.1*	0.9	0.2	118.5*	40.4*	17.5	Fluor interf inh=>100
C1CCC(C(CC2CCCCN2)C2CCCCC2)CC1 (configuration not stated)	-1.2	1.9	-6.4	80.2*	61.1*	0.8	-0.4	66.3*	20.4	16.9
CCC1(c2ccccc2)NC(=O)N(CC(=O)Nc2cc(Cl)ccc2N2CCN(C)CC2)C1=O (configuration not stated)	.	1.2	.	86.9*	58.2*	-1.2	2.5	65.8*	36.5	3.9
COc1cccc(N2CC(C(=O)Nc3ccc(F)cc3)CC2=O)c1 (configuration not stated)	7.7	0.7	5.0	0.2	4.0	-0.7	.	.	.	.
CSc1nsc(/C=C/Nc2ccc(F)cc2)c1C#N	3.5	-0.8	5.6	-23.7	9.2	-9.2	.	.	.	.
CCOc1ccc(C2C=C(c3ccc(F)cc3)Nc3ncnn32)cc1 (configuration not stated)	-0.2	3.1	45.1	12.1	4.4	-1.5	.	.	.	.
Cc1ccc(S(=O)(=O)N2CCC(C(=O)OCC(=O)N(C)CC(=O)Nc3ccc(F)cc3)CC2)cc1C	4.3	1.5	.	3.5	51.6*	-1.0	.	.	19.0	-1.7
CCn1cc(C(=O)NCCCN2CCCC(C)C2)c(=O)c2cc(S(=O)(=O)N(C)C3CCCCC3)ccc21 (configuration not stated)	-1.8	4.7	3.6	5.2	5.4	-1.9	.	.	.	.
Cc1cc2oc3cc(NCCC4CCCN4C)ccc3c(=O)c2cc1C (configuration not stated)	-136.1	-7.5	.	61.2*	43.5*	-1.9	20.8	47.4*	8.7	16.7
Cc1ccc(C)c2[nH]c(=O)c(C(c3nnnn3Cc3ccco3)N3CCc4ccccc4C3)cc12 (configuration not stated)	6.5	6.2*	30.7	-21.3	70.6*	-10.8	.	.	21.6	-2.7	Rin1 Abl conf=0.1;GFP quencher=1.5
Cc1cc(N2CCCC2)ccc1NC(=O)COc1ccccc1	.	-1.9	.	2.5	52.2*	.	.	.	18.7	-1.5
O=C(Nc1cc([N+](=O)[O-])c2[nH]c(=O)c3ccccc3c2c1)C(F)(F)F	.	1.5	.	.	.	.	.	.	.	.
C#CCOCCOCCOCCNc1nc(N2CCN(C(=O)CCCCCCCCCCNC(=O)Cn3cc(C[C@@H](C)O)nn3)CC2)nc(N2CCN(C(=O)CCCCCCCCCCNC(=O)[C@@H]([C@H](C)CC)n3cc(CCCCCN)nn3)CC2)n1	3.6	9.8	.	119.8*	53.7*	0.0	0.5	121.4*	49.7*	13.2	Fluor interf inh=>100
CN1CCN(CCCN2c3ccccc3Sc3ccc(C(F)(F)F)cc32)CC1	2.0	-2.3	5.8	90.4*	54.1*	-2.7	0.7	97.9*	10.7	7.6
O=C1NCC(O)=C1C=Nc1ccccc1O	23.0	-9.1	0.5	-2.7	-28.7	-3.2	.	.	.	.
Cc1ccc(SCc2cn3c(C)cc(C)nc3n2)cc1	1.8	1.5	-0.1	4.1	-23.3	-2.4	.	.	.	.
Cc1ccccc1NC(=S)N1CCN(c2ccccc2)CC1	1.1	-0.1	-0.9	-2.0	6.3	-2.2	.	.	.	.
Cc1ccc(C(=O)NC(C)c2ccc(-n3ccnc3)cc2)cc1S(=O)(=O)N1CCOCC1 (configuration not stated)	-1.8	11.2*	.	73.0*	23.2	-2.9	-0.9	101.6*	.	.	Rin1 Abl conf=16.4*;GFP quencher=0.3
CCSC(=O)N=Nc1ccc(O)cc1	.	-4.1	.	.	.	.	.	.	.	.
COc1ccc(/C=N/NC(=O)Cn2nnc3ccccc32)cc1OC	-0.8	-0.7	30.6	-15.0	3.8	0.1	.	.	.	.
CCN(CC)CCNc1ncnc2c1sc1nc(N3CCOCC3)c3c(c12)CCCC3	2.0	10.7*	8.1	69.4*	-2.4	-3.7	-1.9	84.3*	.	.	Rin1 Abl conf=3.4;GFP quencher=-0.9
C#CCOCCOCCOCCNc1nc(N2CCOCC2)nc(N2CCN(C(=O)CCCCCCCCCCNC(=O)[C@H]([C@@H](C)CC)n3cc(CCCCN=C(N)N)nn3)CC2)n1	-1.8	3.7	.	77.2*	59.5*	3.0	1.4	69.9*	29.2	0.8
C#CCOCCOCCOCCNc1nc(N2CCN(C(=O)CCCCCCCCCCNC(=O)Cn3cc(CCCCCN)nn3)CC2)nc(N2CCN(C(=O)CCCCCCCCCCNC(=O)Cn3cc(C[C@@H](C)O)nn3)CC2)n1	-0.3	18.8*	.	114.1*	71.5*	-1.8	-2.0	113.7*	.	.	Rin1 Abl conf=12.1*;GFP quencher=2.3
COc1ccc(CNS(=O)(=O)c2ccc(F)c(C(=O)Nc3ccccc3OC)c2)cc1	1.7	0.1	15.0	18.4	7.9	-3.5	.	.	.	.
COc1ccc(CNC[C@@H](CCCCN(C)Cc2ccc(OC)cc2)N2C[C@H](c3ccccc3)N(CCc3ccc(Cl)c(Cl)c3)C(=O)C2=O)cc1	-2.4	2.7	-34.4	93.4*	49.3*	-5.4	-1.7	74.2*	51.0*	7.1	Fluor interf inh=>100
CN=Cc1sc2ccccc2c1O	2.6	-5.2	15.0	-13.7	-5.2	0.3	.	.	.	.
